Data taken from ChEMBL document CHEMBL5303300, “EUbOPEN Chemogenomics Library - Multiplex” (2023).
Values joined by “and” are separate entries in the source; they are usually repeats but may differ in a detail not shown here. Identical values can stand only once.

Legend:
Format in all cases: toxicity, cell-based
Fibroblast = assay: Multiplex assay against human fibroblast; conditions: 10 µM, compound concentration 10 uM, number of replicates 2
How it was run: (§1)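 Tubulin, mitochondrial-mass and membrane-permeability phenotypes are per cents of healthy-nucleus cells. Cells were gated by CellPathfinder machine learning into Hoechst high-intensity objects or normal cells, normal cells into healthy, pyknosed or fragmented nuclei, and pyknosed cells into mitotic or apoptotic. Before that, live cells stained at seeding with Hoechst33342, BioTracker Green Microtubule Cytoskeleton Dye, MitoTracker Red and Annexin V Alexa Fluor 680 were imaged on a CQ1 microscope at 37°C and 5% CO2 after compound addition.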

HEK-293T = assay: Multiplex assay against HEK293T; conditions: human, 10 µM, compound concentration 10 uM, number of replicates 2; how it was run: as §1
U2OS = assay: Multiplex assay against U2OS; conditions: human, 10 µM, compound concentration 10 uM, number of replicates 2; how it was run: as §1

CNC(=O)c1nn(C)c2c1C(C)(C)Cc1cnc(Nc3ccc(N4CCN(C)CC4)cc3)nc1-2 [MILCICLIB]
Population Apoptotic (%) (Fibroblast; 12 h): 44% and 41% and 38% and 43% | Population Fragmented Nuclei (%) (Fibroblast; 12 h): 8% and 14% and 10% and 12% | Population Healthy Nuclei (%) (Fibroblast; 12 h): 78% and 69% and 75% and 76% | Population Hoechst High Intensity Objects (%) (Fibroblast; 12 h): 0% | Population Membrane Permeable-Phenotype (%) (Fibroblast; 12 h): 10% and 5% and 9% and 11% | Population Mitochondria Different-Phenotype (%) (Fibroblast; 12 h): 6% and 10% and 4% | Population Mitotic Cells (%) (Fibroblast; 12 h): 56% and 58% and 61% | Population Normal (%) (Fibroblast; 12 h): 99% and 100% | Population Pyknosed Nuclei (%) (Fibroblast; 12 h): 12% and 16% and 13% and 10% | Population Tubulin-Different-Phenotype (%) (Fibroblast; 12 h): 77% and 75% and 67% and 55% | Total Cell Count (Fibroblast; 12 h): 202 and 150 and 248 and 210 | Population Apoptotic (%) (Fibroblast; 24 h): 50% and 39% and 52% | Population Fragmented Nuclei (%) (Fibroblast; 24 h): 18% and 13% and 19% | Population Healthy Nuclei (%) (Fibroblast; 24 h): 71% and 74% and 70% and 73% | Population Hoechst High Intensity Objects (%) (Fibroblast; 24 h): 0% | Population Membrane Permeable-Phenotype (%) (Fibroblast; 24 h): 6% and 0% and 4% and 3% | Population Mitochondria Different-Phenotype (%) (Fibroblast; 24 h): 7% and 9% and 11% and 6% | Population Mitotic Cells (%) (Fibroblast; 24 h): 50% and 60% and 47% | Population Normal (%) (Fibroblast; 24 h): 99% and 100% | Population Pyknosed Nuclei (%) (Fibroblast; 24 h): 9% and 12% and 7% | Population Tubulin-Different-Phenotype (%) (Fibroblast; 24 h): 75% and 71% and 65% and 55% | Total Cell Count (Fibroblast; 24 h): 250 and 149 and 287 and 240 | Population Apoptotic (%) (Fibroblast; 48 h): 60% and 63% and 72% and 73% | Population Fragmented Nuclei (%) (Fibroblast; 48 h): 16% and 21% and 20% and 22% | Population Healthy Nuclei (%) (Fibroblast; 48 h): 71% and 58% and 67% and 63% | Population Hoechst High Intensity Objects (%) (Fibroblast; 48 h): 0% | Population Membrane Permeable-Phenotype (%) (Fibroblast; 48 h): 7% and 6% and 3% and 2% | Population Mitochondria Different-Phenotype (%) (Fibroblast; 48 h): 11% and 9% and 13% and 6% | Population Mitotic Cells (%) (Fibroblast; 48 h): 40% and 36% and 27% and 26% | Population Normal (%) (Fibroblast; 48 h): 100% | Population Pyknosed Nuclei (%) (Fibroblast; 48 h): 12% and 20% and 13% | Population Tubulin-Different-Phenotype (%) (Fibroblast; 48 h): 66% and 57% and 56% and 48% | Total Cell Count (Fibroblast; 48 h): 241 and 162 and 294 and 249 | Population Apoptotic (%) (HEK-293T; 12 h): 71% and 63% and 94% and 80% | Population Fragmented Nuclei (%) (HEK-293T; 12 h): 2% and 5% and 0% | Population Healthy Nuclei (%) (HEK-293T; 12 h): 86% and 83% and 89% and 90% | Population Hoechst High Intensity Objects (%) (HEK-293T; 12 h): 16% and 14% and 15% and 12% | Population Membrane Permeable-Phenotype (%) (HEK-293T; 12 h): 3% and 1% and 0% and 2% | Population Mitochondria Different-Phenotype (%) (HEK-293T; 12 h): 81% and 80% and 79% and 71% | Population Normal (%) (HEK-293T; 12 h): 83% and 85% and 84% and 87% | Population Pyknosed Nuclei (%) (HEK-293T; 12 h): 10% and 7% and 8% | Population Tubulin-Different-Phenotype (%) (HEK-293T; 12 h): 94% and 95% and 91% | Total Cell Count (HEK-293T; 12 h): 247 and 254 and 304 and 272 | Population Apoptotic (%) (HEK-293T; 24 h): 73% and 83% and 95% and 70% | Population Fragmented Nuclei (%) (HEK-293T; 24 h): 3% and 4% and 1% | Population Healthy Nuclei (%) (HEK-293T; 24 h): 91% and 89% and 88% and 93% | Population Hoechst High Intensity Objects (%) (HEK-293T; 24 h): 16% and 15% and 14% | Population Membrane Permeable-Phenotype (%) (HEK-293T; 24 h): 2% and 0% and 1% | Population Mitochondria Different-Phenotype (%) (HEK-293T; 24 h): 86% and 85% and 82% and 78% | Population Normal (%) (HEK-293T; 24 h): 83% and 84% and 85% | Population Pyknosed Nuclei (%) (HEK-293T; 24 h): 5% and 6% | Population Tubulin-Different-Phenotype (%) (HEK-293T; 24 h): 93% and 92% and 90% | Total Cell Count (HEK-293T; 24 h): 355 and 365 and 395 | Population Apoptotic (%) (HEK-293T; 48 h): 82% and 77% and 88% and 76% | Population Fragmented Nuclei (%) (HEK-293T; 48 h): 3% and 1% | Population Healthy Nuclei (%) (HEK-293T; 48 h): 90% and 88% and 93% | Population Hoechst High Intensity Objects (%) (HEK-293T; 48 h): 19% and 16% and 11% and 14% | Population Membrane Permeable-Phenotype (%) (HEK-293T; 48 h): 2% and 1% and 0% | Population Mitochondria Different-Phenotype (%) (HEK-293T; 48 h): 91% and 90% and 94% and 89% | Population Mitotic Cells (%) (HEK-293T; 48 h): 17% and 22% and 12% and 23% | Population Normal (%) (HEK-293T; 48 h): 80% and 83% and 88% and 85% | Population Pyknosed Nuclei (%) (HEK-293T; 48 h): 5% and 8% and 6% and 4% | Population Tubulin-Different-Phenotype (%) (HEK-293T; 48 h): 93% and 89% and 88% | Total Cell Count (HEK-293T; 48 h): 395 and 386 and 413 and 401 | Population Apoptotic (%) (U2OS; 12 h): 66% and 80% and 69% and 62% | Population Healthy Nuclei (%) (U2OS; 12 h): 67% [middle of 4 runs] | Population Hoechst High Intensity Objects (%) (U2OS; 12 h): 0% | Population Mitochondria Different-Phenotype (%) (U2OS; 12 h): 50% and 57% and 45% and 40% | Population Mitotic Cells (%) (U2OS; 12 h): 33% and 19% and 30% and 37% | Population Normal (%) (U2OS; 12 h): 100% and 99% | Population Pyknosed Nuclei (%) (U2OS; 12 h): 39% [middle of 4 runs] | Population Tubulin-Different-Phenotype (%) (U2OS; 12 h): 85% and 92% and 76% and 74% | Population Apoptotic (%) (U2OS; 24 h): 85% and 89% and 80% | Population Healthy Nuclei (%) (U2OS; 24 h): 50% [middle of 4 runs] | Population Hoechst High Intensity Objects (%) (U2OS; 24 h): 0% | Population Mitochondria Different-Phenotype (%) (U2OS; 24 h): 78% and 64% and 65% and 59% | Population Mitotic Cells (%) (U2OS; 24 h): 14% and 10% and 19% | Population Normal (%) (U2OS; 24 h): 100% and 99% | Population Pyknosed Nuclei (%) (U2OS; 24 h): 57% and 43% and 45% and 36% | Population Tubulin-Different-Phenotype (%) (U2OS; 24 h): 78% and 92% and 77% and 69% | Population Apoptotic (%) (U2OS; 48 h): 93% and 84% and 92% and 89% | Population Healthy Nuclei (%) (U2OS; 48 h): 26% [middle of 4 runs] | Population Hoechst High Intensity Objects (%) (U2OS; 48 h): 0% and 1% | Population Membrane Permeable-Phenotype (%) (U2OS; 48 h): 28% and 36% and 26% | Population Mitochondria Different-Phenotype (%) (U2OS; 48 h): 100% and 54% and 69% | Population Mitotic Cells (%) (U2OS; 48 h): 6% and 15% and 7% and 10% | Population Normal (%) (U2OS; 48 h): 100% and 98% | Population Pyknosed Nuclei (%) (U2OS; 48 h): 76% and 42% and 68% and 57% | Population Tubulin-Different-Phenotype (%) (U2OS; 48 h): 71% and 81% and 77%
